# What was measured:
# [1] = tested on: Mycolicibacterium smegmatis; assay: Potentiation of Oxacillin-induced antibacterial activity against Mycobacterium smegmatis mc2 155 ATCC 700084 assessed as Oxacillin MIC at 30 uM incubated for 48 hrs by alamarblue dye based broth microdilution method (Rvb =512 ug/ml); format: functional
# Procedure, shortened: (§1)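 Inoculum from 48 h cultures set to 5 x 10^5 CFU/mL in 7H9 + ADC and pre-dosed with compound from DMSO stock at fixed concentration. β-lactam two-fold serially diluted from top concentration, with an antibiotic-only control series. Stationary 37 °C for 48 h, then alamarBlue for 8 h. MIC is the lowest blue (non-viable) well. Fold reduction is relative to the antibiotic-only MIC. Duplicates, at least two repeats.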
# [2] = tested on: Mycolicibacterium smegmatis; assay: Antibacterial activity against Mycobacterium smegmatis mc2 155 ATCC 700084 assessed as inhibition of bacterial growth incubated for 48 hrs by alamarblue dye based broth microdilution method; format: functional
# Procedure, shortened: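 Inoculum from 48 h cultures set to 5 x 10^5 CFU/mL in 7H9 + ADC. Compound in DMSO two-fold serially diluted from 200 µM top concentration. Stationary 37 °C for 48 h, then alamarBlue for 8 h at 37 °C. MIC is the lowest concentration with no viable bacteria (blue, not pink). Duplicate wells, at least two independent repeats.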
# [3] = tested on: Mycolicibacterium smegmatis; assay: Antibiofilm activity against Mycobacterium smegmatis mc2 155 ATCC 700084 assessed as dispersion of preformed biofilms measured after 24 hrs by crystal violet reporter assay; format: functional, organism-based; details: MC2 155 ATCC 700084, 24 h
# Procedure, shortened: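 Cultures (48 h) diluted to 0.01 in M9 minimal salts with glucose, MgSO4 and CaCl2 in PVC plates. Biofilm grown stationary at 37 °C for 48 h, washed, then fresh medium with compound added for 24 h at 37 °C. Stained with 0.1% crystal violet 30 min, solubilised in 95% ethanol, OD540 read. Media blanks subtracted. Dispersion calculated against untreated biofilm wells. At least three repeats.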
# [4] = tested on: Mycolicibacterium smegmatis; assay: Potentiation of Ceftazidime-induced antibacterial activity against Mycobacterium smegmatis mc2 155 ATCC 700084 assessed as Ceftazidime MIC at 30 uM incubated for 48 hrs by alamarblue dye based broth microdilution method (reference value: 512 ug/ml); format: functional; procedure, shortened: as §1
# [5] = tested on: Mycolicibacterium smegmatis; assay: Potentiation of Cefoxitin-induced antibacterial activity against Mycobacterium smegmatis mc2 155 ATCC 700084 assessed as Cefoxitin MIC at 30 uM incubated for 48 hrs by alamarblue dye based broth microdilution method (reference value: 16 ug/ml); format: functional; procedure, shortened: as §1
# [6] = tested on: Mycolicibacterium smegmatis; assay: Potentiation of Cefotaxime-induced antibacterial activity against Mycobacterium smegmatis mc2 155 ATCC 700084 assessed as fold reduction in Cefotaxime MIC at 30 uM incubated for 48 hrs by alamarblue dye based broth microdilution method; format: functional; procedure, shortened: as §1
# [7] = tested on: Mycolicibacterium smegmatis; assay: Potentiation of Cefoxitin-induced antibacterial activity against Mycobacterium smegmatis mc2 155 ATCC 700084 assessed as fold reduction in Cefoxitin MIC at 30 uM incubated for 48 hrs by alamarblue dye based broth microdilution method; format: functional; procedure, shortened: as §1
# [8] = tested on: Mycolicibacterium smegmatis; assay: Potentiation of Ampicillin-induced antibacterial activity against Mycobacterium smegmatis mc2 155 ATCC 700084 assessed as fold reduction in Ampicillin MIC at 30 uM incubated for 48 hrs by alamarblue dye based broth microdilution method; format: functional; procedure, shortened: as §1
# [9] = tested on: Mycolicibacterium smegmatis; assay: Antibiofilm activity against Mycobacterium smegmatis mc2 155 ATCC 700084 assessed as inhibition of biofilm formation measured after 24 hrs by crystal violet reporter assay; format: functional, organism-based; details: MC2 155 ATCC 700084, 24 h
# [10] = tested on: Mycolicibacterium smegmatis; assay: Potentiation of Ampicillin-induced antibacterial activity against Mycobacterium smegmatis mc2 155 ATCC 700084 assessed as Ampicillin MIC at 30 uM incubated for 48 hrs by alamarblue dye based broth microdilution method (reference value: 128 ug/ml); format: functional; procedure, shortened: as §1
# [11] = Hemolytic activity in sheep RBC assessed as hemolysis at 500 uM measured after 1 hr by UV spectrometer analysis; format: ADME, cell-based, Ovis aries, Erythrocyte; details: sheep red blood cells (erythrocytes), read-out: Activity
# Procedure, shortened: (§2)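 Mechanically defibrinated sheep blood was centrifuged, and the cells were washed and resuspended in PBS three times, then diluted 10-fold. Compound was added from DMSO stock. Controls were 1% Triton X (100% lysis) and PBS (zero lysis). Samples were incubated 1 h at 37 °C with shaking at 200 rpm, then centrifuged. Supernatant was diluted 40-fold in distilled water and read at A540. Run in duplicate, repeated at least twice.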
# [12] = Hemolytic activity in sheep RBC assessed as hemolysis at 200 uM measured after 1 hr by UV spectrometer analysis; format: ADME, cell-based, Ovis aries, Erythrocyte; details: sheep red blood cells (erythrocytes), read-out: Activity; procedure, shortened: as §2
# [13] = tested on: Mycolicibacterium smegmatis; assay: Potentiation of oxacillin-induced antibacterial activity against Mycobacterium smegmatis mc2 155 ATCC 700084 assessed as fold reduction in oxacillin MIC at 30 uM incubated for 48 hrs by alamarblue dye based broth microdilution method; format: functional; procedure, shortened: as §1
# [14] = tested on: Mycolicibacterium smegmatis; assay: Potentiation of Cefotaxime-induced antibacterial activity against Mycobacterium smegmatis mc2 155 ATCC 700084 assessed as Cefotaxime MIC at 30 uM incubated for 48 hrs by alamarblue dye based broth microdilution method (reference value: 128 ug/ml); format: functional; procedure, shortened: as §1
# [15] = tested on: Mycolicibacterium smegmatis; assay: Potentiation of Ceftazidime-induced antibacterial activity against Mycobacterium smegmatis mc2 155 ATCC 700084 assessed as fold reduction in Ceftazidime MIC at 30 uM incubated for 48 hrs by alamarblue dye based broth microdilution method; format: functional; procedure, shortened: as §1
smiles,measurement,setting,value
Nc1nc(-c2c[nH]c3cc(Br)ccc23)c[nH]1,MIC,[1],512 µg/mL
same,MIC,[2],100 µM
same,EC50,[3],27.9 µM
same,MIC,[4],128 µg/mL
same,MIC,[5],16 µg/mL
same,fold change (FC),[6],0
same,fold change (FC),[7],0
same,fold change (FC),[8],0
same,IC50,[9],7.5 µM
same,MIC,[10],128 µg/mL
same,"hemolysis at 1 h, 500 µM",[11],14%
same,"hemolysis at 1 h, 200 µM",[12],7%
same,fold change (FC),[13],0
same,MIC,[14],128 µg/mL
same,fold change (FC),[15],4
